Assay [1] relates to P388. Description: Cytotoxic activity of compound against Murine P388 Leukemia. The class given is functional, cell-based, Mus musculus. The method, boiled down:
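Murine P388 cells were cultured in EMEM with 10% FBS, 2 mM glutamine, 50 units/mL penicillin and 50 μg/mL streptomycin. They were seeded at (1–2) × 10^4 cells/mL without preincubation and exposed to varying concentrations for 72 h at 37 °C, 5% CO2. MTT was then added for 4 h, formazan dissolved in DMSO and read at 570/690 nm.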

Assay [2] deals with P388. Description: […] antitumor activity of compound against P388 leukemia cells at a dose of 6.25 mg/kg. As to conditions: Mus musculus. It is filed as functional. The method, boiled down:
(§1)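 In vivo study: BDF1 mice received 10^6 P388 leukemia cells ip as diluted ascites fluid. Test compounds were suspended in 0.4% CMC and given ip on days 1 and 5 after implantation, with seven mice per group. The endpoint is T/C% = median survival time of the treated group / median survival time of controls × 100.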

The test system of assay [3] is P388. The experiment in a line: […] antitumor activity of compound against P388 leukemia cells at a dose of 3.13 mg/kg. The class given is functional. The method, boiled down:
as §1

The subject of assay [4] is P388. Description: […] antitumor activity of compound against P388 leukemia cells at a dose of 50 mg/kg. It is filed as functional, Mus musculus. The method, boiled down:
as §1

Assay [5] has as its system G-361. The experiment in a line: Cytotoxic activity of compound against G-361 melanoma human tumor cell line. The class given is functional, cell-based. The method, boiled down: (§2)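 Culture was in McCoy's 5A with 10% FBS. Cells were seeded at (1–2) × 10^4 cells/mL, preincubated for 24 h, then incubated with various concentrations for 72 h at 37 °C under 5% CO2. MTT was added for 4 h and the formazan dissolved in DMSO, with A570 read against 690 nm.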

Assay [6] deals with SK-OV-3. The experiment in a line: Cytotoxic activity of compound against SK-OV-3 ovary human tumor cell line. Particulars: SK-OV-3, Female gonad. It is filed as functional, cell-based. The method, boiled down: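 SK-OV-3 cells were maintained in McCoy's 5A with 15% FBS. After seeding at (1–2) × 10^4 cells/mL and 24 h preincubation, wells received graded concentrations for 72 h at 37 °C, 5% CO2. A 4 h MTT incubation followed, with DMSO solubilization and absorbance at 570/690 nm.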

A short description of assay [7]: Cytotoxic activity of compound against SCaBER bladder squamous human tumor cell line. It is filed as functional, cell-based. The method, boiled down: (§3)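 Cells were kept in EMEM with 10% FBS, 2 mM glutamine, NEAA and 1 mM sodium pyruvate. They were seeded at (1–2) × 10^4 cells/mL and preincubated for 24 h. They were then exposed to graded concentrations for 72 h at 37 °C in 5% CO2. MTT was added for a further 4 h and the formazan dissolved in DMSO, with absorbance at 570/690 nm.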

Assay [8] concerns A-427. The experiment in a line: Cytotoxic activity of compound against A-427 lung human tumor cell line. It is filed as functional, cell-based. The method, boiled down: as §3
For assay [9], the system named is P388. Description: In vitro antitumor activity of compound against P388 leukemia cells at a dose of […] mg/kg. The class given is functional, Mus musculus. Also noted: concentration or dose not given beside the values.
Assay [10] is described as follows: Cytotoxic activity of compound against AZ-521 stomach human tumor cell line. The class given is functional. The method, boiled down:
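AZ-521 cells were grown in EMEM with 10% FBS, 2 mM glutamine and NEAA. They were plated at (1–2) × 10^4 cells/mL and preincubated for 24 h, then treated with a range of concentrations for 72 h at 37 °C, 5% CO2. After a 4 h MTT step, the formazan was dissolved in DMSO and read at 570 nm (reference 690 nm).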

For assay [11], the system named is HT-29. The experiment in a line: Cytotoxic activity of compound against HT-29 colon human tumor cell line. It is filed as functional, cell-based. The method, boiled down: as §2
[12] abbreviates: Mus musculus, P388, read-out: IC50.

Values after ≈ are worked out from the molar mass of the structure shown. Some results are limits rather than exact numbers.

For `Cl.N[C@H]1CN(c2nc3c(cc2F)c(=O)c(C(=O)O)cn3-c2nccs2)C[C@@H]1O`, in assay [1] (setting [12]), the IC50 turned out to be 2.09 µg/mL.

`Cl.NC1CCN(c2nc3c(cc2F)c(=O)c(C(=O)O)cn3-c2cccs2)C1` (stereo not drawn): the half-maximal inhibitory concentration (IC50) in assay [1] (setting [12]) was 1.2 µg/mL. Same read-out and setting: to `Cl.NC1CCN(c2nc3c(cc2F)c(=O)c(C(=O)O)cn3-c2ncc(Cl)s2)C1` (stereo not drawn) belongs 0.094 µg/mL. CISPLATIN [listing 1 of 2 here] returned a half-inhibitory concentration (IC50) in assay [1] (p388) of 0.011 µg/mL. On to `Cl.NC1CCN(c2cc3c(cn2)c(=O)c(C(=O)O)cn3-c2nccs2)C1` (stereo not drawn), for which the half-inhibitory concentration (IC50) in assay [1] (setting [12]) was above 1 µg/mL. Regarding `Cl.NCCSc1nc2c(cc1F)c(=O)c(C(=O)O)cn2-c1nccs1`, the IC50 in assay [1] (setting [12]) was above 10 µg/mL. On the same count and under the same terms, to `Cl.NC1CCN(c2nc3c(cc2F)c(=O)c(C(=O)O)cn3-c2nccs2)CC1` belongs 1.63 µg/mL. Regarding `Cl.NC1CCN(c2nc3c(cc2F)c(=O)c(C(=O)O)cn3-c2ccccn2)C1` (stereo not drawn), the IC50 in [1] (setting [12]) is above 10 µg/mL. For the molecule `Cl.NC1CCN(c2nc3c(cc2F)c(=O)c(C(=O)O)cn3Cc2nccs2)C1` (stereo not drawn), the IC50 in [1] (setting [12]) was above 10 µg/mL. As for `Cl.O=C(O)c1cn(-c2nccs2)c2nc(N3CC4NCCOC4C3)c(F)cc2c1=O` (stereo not drawn), the concentration for half-maximal inhibition (IC50) in assay [1] (setting [12]) was above 1 µg/mL.

Turning to CISPLATIN [listing 2 of 2 here], the values for the T/C in [2] and in [3] (Mus musculus) were 290% and 239%, respectively. In the case of `COc1cc([C@@H]2c3cc4c(cc3[C@@H](O[C@@H]3O[C@@H]5CO[C@@H](C)O[C@H]5[C@H](O)[C@H]3O)[C@H]3COC(=O)[C@H]23)OCO4)cc(OC)c1O` [ETOPOSIDE], the T/C in assay [4] is recorded as above 375%; in assay [3], 175%; in assay [9], 250%. In addition, the concentration for half-maximal inhibition (IC50) in assay [5] was determined as 0.28 µg/mL (≈ 0.476 µM); in assay [6] it was 0.95 µg/mL (≈ 1.61 µM); in [7] it was 0.31 µg/mL (≈ 0.527 µM); in [8] it was 0.095 µg/mL (≈ 0.161 µM); in [1] (setting [12]), 0.0085 µg/mL (≈ 0.0144 µM); in [10] it was 0.08 µg/mL (≈ 0.136 µM). Consider `Cl.NCC1CCN(c2nc3c(cc2F)c(=O)c(C(=O)O)cn3-c2nccs2)C1` (stereo not drawn), for which, in assay [1] (setting [12]), the IC50 stood at 0.101 µg/mL.

In the case of `Cl.NC1CCN(c2nc3c(cc2F)c(=O)c(C(=O)O)cn3-c2ccno2)C1` (stereo not drawn), the concentration for half-maximal inhibition (IC50) in assay [1] (setting [12]) was determined as 9.4 µg/mL.

In the case of `Cl.O=C(O)c1cn(-c2nccs2)c2nc(O)c(F)cc2c1=O`, in assay [1] (setting [12]), the IC50 is above 10 µg/mL. Still for that read-out and setting: in the case of `Cl.NC1CCN(c2nc3c(cc2F)c(=O)c(C(=O)O)cn3-c2nncs2)C1` (stereo not drawn) it was 5.5 µg/mL; in that of `Cl.O=C(O)c1cn(-c2nccs2)c2nc(N3CC[C@H](O)C3)c(F)cc2c1=O`, 0.02 µg/mL. Take `CC1(N)CCN(c2nc3c(cc2F)c(=O)c(C(=O)O)cn3-c2nccs2)C1.Cl` (stereo not drawn): the T/C in assay [4] is given as above 375%; in assay [3], 138%; in assay [9], 213%. In assay [1] (setting [12]), the 50% inhibitory concentration (IC50) is 0.026 µg/mL. On to `Cl.NC1CCN(c2cc3c(cc2F)c(=O)c(C(=O)O)cn3-c2nccs2)C1` (stereo not drawn), for which the IC50 in assay [1] (setting [12]) is above 10 µg/mL. On the same count and under the same terms, to `Cc1cnc(-n2cc(C(=O)O)c(=O)c3cc(F)c(N4CCC(N)C4)nc32)s1.Cl` (stereo not drawn) belongs 0.26 µg/mL; to `Cl.NC1CCN(c2nc3c(cc2F)c(=O)c(C(=O)O)cn3-c2nc(-c3ccccc3)cs2)C1` (stereo not drawn), 0.052 µg/mL. As for `CO[C@H]1CN(c2nc3c(cc2F)c(=O)c(C(=O)O)cn3-c2nccs2)C[C@@H]1N.Cl` (stereo in doubt; 43j), the T/C is above 375% in [4], 138% in [3] and 238% in [9]. Besides, the 50% inhibitory concentration (IC50) in assay [5] stood at 0.4 µg/mL; in [6], 1.1 µg/mL; in assay [7], 0.78 µg/mL; in assay [8] it was 0.42 µg/mL; in assay [1] (setting [12]), 0.038 µg/mL; in assay [11], 2.1 µg/mL. The same molecule gave a half-maximal inhibitory concentration (IC50) in [10] of 0.58 µg/mL. As for `Cl.NC1CCN(c2ncc3c(=O)c(C(=O)O)cn(-c4nccs4)c3n2)C1` (stereo not drawn), in assay [1] (setting [12]), the IC50 is 0.047 µg/mL. Still for that read-out and setting: in the case of `Cl.N[C@H]1CCN(c2nc3c(cc2F)c(=O)c(C(=O)O)cn3-c2nccs2)C1` it was 0.028 µg/mL.

`Cl.NC1CCN(c2nc3c(cc2F)c(=O)c(C(=O)O)cn3-c2ccccc2)C1` (stereo not drawn): the 50% inhibitory concentration (IC50) in [1] (setting [12]) is 2.4 µg/mL. In the case of `Cl.NC1CCN(c2nc3c(cc2F)c(=O)c(C(=O)O)cn3-c2ccc(F)cc2)C1` (stereo not drawn), the IC50 in assay [1] (setting [12]) is 2.1 µg/mL. As for `C[C@H]1CN(c2nc3c(cc2F)c(=O)c(C(=O)O)cn3-c2nccs2)C[C@@H]1N.Cl`, the T/C is given as 238% in assay [4], 138% in assay [3] and 175% in assay [9]. Besides, in assay [1] (setting [12]), the IC50 was found to be 0.011 µg/mL. For the molecule `Cl.NC1CCN(c2nc3c(cc2F)c(=O)c(C(=O)O)cn3C2CC2)C1` (stereo not drawn), the 50% inhibitory concentration (IC50) in assay [1] (setting [12]) is 7.9 µg/mL. In the case of `Cl.NC1CCN(c2nc3c(cc2F)c(=O)c(C(=O)O)cn3-c2ncc(Br)s2)C1` (stereo not drawn), in assay [1] (setting [12]), the IC50 stood at 0.085 µg/mL.

These data come from ChEMBL document CHEMBL1136012, “Synthesis and structure-activity relationships of novel 7-substituted 1,4-dihydro-4-oxo-1-(2-thiazolyl)-1,8-naphthyridine-3-carboxylic acids as antitumor agents. Part 1” (J Med Chem, 2002).
